In ChEMBL document CHEMBL3352073, “Synthesis of cyclic 1,9-acetal derivatives of forskolin and their bioactivity evaluation” (Eur J Med Chem, 2014):
≈ marks a conversion by molar mass, not a printed value.

Key:
[1] = Inhibition of rat intestinal alpha-glucosidase using p-nitrophenyl-alpha-D-glucopyranoside substrate by spectrophotometry
Summary of the method: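 Crude enzyme was the centrifuged supernatant of sonicated rat intestinal acetone powder in normal saline (100:1 w/v). Samples from 5 mg/mL DMSO stocks were preincubated with enzyme for 5 min in 100 mM phosphate buffer pH 6.8. Then 5 mM p-nitrophenyl-α-D-glucopyranoside solution was added, and p-nitrophenol was read at 405 nm after 5 min. Substrate-free blanks and a DMSO control were included, in triplicate. IC50 was obtained by regression on mean inhibition.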

MCF7 = assay: Anticancer activity against human MCF7 cells after 24 hrs by MTT assay; format: functional, cell-based; conditions: MCF7, 24 h
Summary of the method: (§1)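 Cells were seeded at 1 × 10^6 to 1 × 10^5 cells/well in FBS-rich medium with antibiotics, and compounds were added after 24 h. MTT (5 mg/ml stock in PBS pH 7.4) was then added, with 4 h in the dark in an incubator. Dye was removed (except for suspension K562), formazan was dissolved in DMSO with 10 min shaking, and A570 was read. Percent cytotoxicity was calculated relative to untreated control absorbance.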

[2] = Anticancer activity against human MDA-MB cells after 24 hrs by MTT assay; format: functional, cell-based
HeLa = assay: Anticancer activity against human HeLa cells after 24 hrs by MTT assay; format: functional, cell-based; summary of the method: as §1
HEK293 = assay: Cytotoxic activity against HEK293 cells after 24 hrs by MTT assay; format: cell-based; conditions: Homo sapiens, HEK293, 24 h; summary of the method: as §1
A498 = assay: Anticancer activity against human A498 cells after 24 hrs by MTT assay; format: functional, cell-based; conditions: A498, 24 h; summary of the method: as §1
K562 = assay: Anticancer activity against human K562 cells after 24 hrs by MTT assay; format: functional, cell-based; conditions: K562, 24 h; summary of the method: as §1
[3] = Anticancer activity against human SH-SY5Y cells after 24 hrs by MTT assay; format: functional, cell-based
WRL68 = assay: Anticancer activity against human WRL68 cells after 24 hrs by MTT assay; format: functional, cell-based; conditions: WRL68, 24 h; summary of the method: as §1
NRK = assay: Cytotoxicty against rat NRK cells after 24 hrs by MTT assay; format: cell-based; summary of the method: as §1
[4] = Induction of hemolysis in human erythrocytes assessed as mean erythrocyte fragility by measuring level of hemolysis at 50% PBS at 100 ug/mL by spectrophotomtery based erythrocyte osmotic fragility assay; format: cell-based
Summary of the method: (§2)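 Heparinised human blood was incubated with compound at 37 °C for 60 min, then transferred to hypotonic PBS (0.1–0.85 %). After 30 min equilibration and centrifugation, supernatant A540 was read. Percent lysis is relative to a 100% haemolysis standard, and fragility curves give MEF50 as the haemolysis level at 50% PBS. DMSO 0.5% served as vehicle control.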

[5] = Induction of hemolysis in human erythrocytes assessed as mean erythrocyte fragility by measuring level of hemolysis at 50% PBS at 50 ug/mL by spectrophotomtery based erythrocyte osmotic fragility assay; format: cell-based; summary of the method: as §2

IC50 [1]	IC50 (MCF7)	IC50 (HeLa)	IC50 (K562)	SMILES	IC50 [2]	IC50 (HEK293)	IC50 (A498)	IC50 [3]	IC50 (WRL68)	IC50 (NRK)	Activity [4]	Activity [5]
6.4 µg/mL (≈ 14.7 µM)	39.2 µg/mL (≈ 89.9 µM)	17.4 µg/mL (≈ 39.9 µM)	> 100 µg/mL	C=C[C@@]1(C)CC(=O)[C@@]23O[C@@H](C)O[C@H]4CCC(C)(C)[C@H]([C@H](OC(C)=O)[C@H](O)[C@@]2(C)O1)[C@]43C	> 100 µg/mL	> 100 µg/mL	41.6 µg/mL (≈ 95.3 µM)	> 100 µg/mL	> 100 µg/mL	> 100 µg/mL	–	–
–	–	–	–	COc1cc(/C=C/C(=O)CC(=O)/C=C/c2ccc(O)c(OC)c2)ccc1O [CURCUMIN]	–	–	–	–	–	–	0.53	–
> 100 µg/mL	> 100 µg/mL	3.89 µg/mL (≈ 8.52 µM)	1.26 µg/mL (≈ 2.77 µM)	C=C[C@@]1(C)CC(=O)[C@@]23O[C@@H](c4ccccc4)O[C@H]4CCC(C)(C)[C@H]([C@H](O)[C@H](O)[C@@]2(C)O1)[C@]43C	20.8 µg/mL (≈ 45.4 µM)	1.17 µg/mL (≈ 2.56 µM)	20.4 µg/mL (≈ 44.8 µM)	21.6 µg/mL (≈ 47.2 µM)	9.79 µg/mL (≈ 21.4 µM)	23.7 µg/mL (≈ 51.9 µM)	0.69	0.67
–	–	–	0.018 µg/mL (≈ 0.0211 µM)	CC(=O)O[C@H]1C(=O)[C@@]2(C)[C@H]([C@H](OC(=O)c3ccccc3)[C@]3(O)C[C@H](OC(=O)[C@H](O)[C@@H](NC(=O)c4ccccc4)c4ccccc4)C(C)=C1C3(C)C)[C@]1(OC(C)=O)CO[C@@H]1C[C@@H]2O [PACLITAXEL]	0.026 µg/mL (≈ 0.0304 µM)	0.008 µg/mL (≈ 0.00937 µM)	7.53 µg/mL (≈ 8.82 µM)	7.3 µg/mL (≈ 8.55 µM)	0.004 µg/mL (≈ 0.00468 µM)	–	–	–
> 100 µg/mL	> 100 µg/mL	46.2 µg/mL (≈ 79.9 µM)	> 100 µg/mL	C=C[C@@]1(C)CC(=O)[C@@]23O[C@@H](c4ccc(Br)cc4)O[C@H]4CCC(C)(C)[C@H]([C@H](O)[C@H](OC(C)=O)[C@@]2(C)O1)[C@]43C	> 100 µg/mL	> 100 µg/mL	> 100 µg/mL	> 100 µg/mL	> 100 µg/mL	> 100 µg/mL	–	–
0.74 µg/mL (≈ 1.41 µM)	> 100 µg/mL	> 100 µg/mL	> 100 µg/mL	C=C[C@@]1(C)CC(=O)[C@@]23O[C@@H](/C=C/c4ccccc4)O[C@H]4CCC(C)(C)[C@H]([C@H](O)[C@H](OC(C)=O)[C@@]2(C)O1)[C@]43C	> 100 µg/mL	38.5 µg/mL (≈ 73.5 µM)	> 100 µg/mL	> 100 µg/mL	> 100 µg/mL	> 100 µg/mL	–	–
0.45 µg/mL (≈ 0.697 µM)	–	–	–	C[C@H]1O[C@H](O[C@H]2[C@H](O)[C@@H](O)[C@@H](O[C@H]3[C@H](O)[C@@H](O)C(O)O[C@@H]3CO)O[C@@H]2CO)[C@H](O)[C@@H](O)[C@@H]1N[C@H]1C=C(CO)[C@@H](O)[C@H](O)[C@H]1O (stereo partly specified) [ACARBOSE]	–	–	–	–	–	–	–	–
4.14 µg/mL (≈ 8.3 µM)	1.15 µg/mL (≈ 2.31 µM)	9.22 µg/mL (≈ 18.5 µM)	1.26 µg/mL (≈ 2.53 µM)	C=C[C@@]1(C)CC(=O)[C@@]23O[C@@H](c4ccccc4)O[C@H]4CCC(C)(C)[C@H]([C@H](OC(C)=O)[C@H](O)[C@@]2(C)O1)[C@]43C	1.28 µg/mL (≈ 2.57 µM)	14.3 µg/mL (≈ 28.7 µM)	16.7 µg/mL (≈ 33.5 µM)	16.6 µg/mL (≈ 33.3 µM)	16.6 µg/mL (≈ 33.3 µM)	20.1 µg/mL (≈ 40.4 µM)	0.57	0.53
4.96 µg/mL (≈ 10.2 µM)	> 100 µg/mL	> 100 µg/mL	> 100 µg/mL	C=C[C@@]1(C)CC(=O)[C@@]23O[C@@H](c4ccco4)O[C@H]4CCC(C)(C)[C@H]([C@H](O)[C@H](OC(C)=O)[C@@]2(C)O1)[C@]43C	> 100 µg/mL	> 100 µg/mL	> 100 µg/mL	> 100 µg/mL	> 100 µg/mL	> 100 µg/mL	–	–
0.76 µg/mL (≈ 1.4 µM)	> 100 µg/mL	> 100 µg/mL	> 100 µg/mL	C=C[C@@]1(C)CC(=O)[C@@]23O[C@@H](c4ccc([N+](=O)[O-])cc4)O[C@H]4CCC(C)(C)[C@H]([C@H](O)[C@H](OC(C)=O)[C@@]2(C)O1)[C@]43C	> 100 µg/mL	> 100 µg/mL	> 100 µg/mL	> 100 µg/mL	> 100 µg/mL	> 100 µg/mL	–	–
> 100 µg/mL	> 100 µg/mL	42 µg/mL (≈ 83.2 µM)	> 100 µg/mL	C=C[C@@]1(C)CC(=O)[C@@]23O[C@@H](c4cccs4)O[C@H]4CCC(C)(C)[C@H]([C@H](O)[C@H](OC(C)=O)[C@@]2(C)O1)[C@]43C	> 100 µg/mL	40.1 µg/mL (≈ 79.6 µM)	> 100 µg/mL	> 100 µg/mL	> 100 µg/mL	> 100 µg/mL	–	–
5.87 µg/mL (≈ 13.4 µM)	> 100 µg/mL	> 100 µg/mL	> 100 µg/mL	C=C[C@@]1(C)CC(=O)[C@@]23O[C@@H](C)O[C@H]4CCC(C)(C)[C@H]([C@H](O)[C@H](OC(C)=O)[C@@]2(C)O1)[C@]43C	> 100 µg/mL	> 100 µg/mL	> 100 µg/mL	> 100 µg/mL	> 100 µg/mL	> 100 µg/mL	–	–
2.81 µg/mL (≈ 5.64 µM)	> 100 µg/mL	> 100 µg/mL	> 100 µg/mL	C=C[C@@]1(C)CC(=O)[C@@]23O[C@@H](c4ccccc4)O[C@H]4CCC(C)(C)[C@H]([C@H](O)[C@H](OC(C)=O)[C@@]2(C)O1)[C@]43C	> 100 µg/mL	> 100 µg/mL	> 100 µg/mL	> 100 µg/mL	> 100 µg/mL	> 100 µg/mL	–	–
4.23 µg/mL (≈ 10.7 µM)	45.7 µg/mL (≈ 116 µM)	0.95 µg/mL (≈ 2.41 µM)	25.4 µg/mL (≈ 64.3 µM)	C=C[C@@]1(C)CC(=O)[C@@]23O[C@@H](C)O[C@H]4CCC(C)(C)[C@H]([C@H](O)[C@H](O)[C@@]2(C)O1)[C@]43C	24.5 µg/mL (≈ 62.1 µM)	24.8 µg/mL (≈ 63 µM)	40.6 µg/mL (≈ 103 µM)	34.7 µg/mL (≈ 87.9 µM)	29.7 µg/mL (≈ 75.4 µM)	48 µg/mL (≈ 122 µM)	0.69	0.85

SMILES	IC50 [1]	IC50 (MCF7)	IC50 (HeLa)	IC50 (K562)	IC50 [2]	IC50 (HEK293)	IC50 (A498)	IC50 [3]	IC50 (WRL68)	IC50 (NRK)	Activity [4]	Activity [5]
COc1cc([C@@H]2c3cc4c(cc3[C@H](O)[C@H]3COC(=O)[C@H]23)OCO4)cc(OC)c1OC [PODOFILOX]	–	–	3.14 µg/mL (≈ 7.58 µM)	0.013 µg/mL (≈ 0.0314 µM)	0.017 µg/mL (≈ 0.041 µM)	0.12 µg/mL (≈ 0.29 µM)	0.034 µg/mL (≈ 0.082 µM)	1.05 µg/mL (≈ 2.53 µM)	–	–	0.69	–
